Assay results reported in ChEMBL document CHEMBL3108701, “Isolation of arginase inhibitors from the bioactivity-guided fractionation of Byrsonima coccolobifolia leaves and stems” (J Nat Prod, 2014).

Legend:
[1] = target: T1, Arginase (Leishmania amazonensis, UniProt O96394); assay: Inhibition of Leishmania amazonensis recombinant arginase expressed in Escherichia coli Rosetta (DE3) pLysS using L-arginine as substrate incubated for 10 mins prior to substrate addition measured after 10 mins by colorimetry
[2] = target: Arginase (Leishmania amazonensis) (UniProt O96394); assay: Noncompetitive inhibition of Leishmania amazonensis recombinant arginase expressed in Escherichia coli Rosetta (DE3) pLysS using L-arginine as substrate assessed as enzyme-substrate-inhibitor complex by Dixon reciprocal plot analysis
Outline: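 Purified recombinant L. amazonensis arginase in 50 mM CHES pH 9.6, 37 °C, with urea read at 600 nm by urease-coupled colorimetry. Three inhibitor concentrations plus an uninhibited control were tested against L-arginine at 6.25–72.0 mM. Inhibition type, Ki and Kis were taken from double-reciprocal plots.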

[3] = target: T1, Arginase; assay: Noncompetitive inhibition of Leishmania amazonensis recombinant arginase expressed in Escherichia coli Rosetta (DE3) pLysS using L-arginine as substrate by Dixon reciprocal plot analysis
Outline: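 His-tagged enzyme purified by Ni-NTA then DEAE anion exchange. Urea production from L-arginine measured in 50 mM CHES pH 9.6 at 37 °C. Enzyme was preincubated 10 min with inhibitor at three concentrations plus a no-inhibitor control. Substrate was then added at 6.25–72.0 mM and reacted for 10 min. Urea read by urease/salicylate–hypochlorite colorimetry at 600 nm, in duplicate. Inhibition type and Ki taken from reciprocal plots.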

Which IC50 [1] does the source give for `CC(=O)Oc1cc(OC(C)=O)c2c(=O)c(OC(C)=O)c(-c3ccc(OC(C)=O)c(OC(C)=O)c3)oc2c1` here?
Its IC50 is 121 µM.

`COc1ccc(-c2oc3cc(O)cc(O)c3c(=O)c2O[C@@H]2O[C@@H](C)[C@H](O)[C@@H](O)[C@H]2O)cc1O` was tested. Which IC50 [1] did it give?
Its IC50 is 88.1 µM.

`COc1c(O)cc(-c2oc3cc(O)cc(O)c3c(=O)c2O[C@@H]2O[C@@H](C)[C@H](O)[C@@H](O)[C@H]2O)cc1O` was tested. Which IC50 [1] did it give?
Its IC50 is 224 µM.

Which Kis [2] does the source give for `C[C@H]1O[C@H](Oc2c(-c3cc(O)c(O)c(O)c3)oc3cc(O)cc(O)c3c2=O)[C@@H](O)[C@@H](O)[C@@H]1O` here?
Its Kis is 1.9 µM.

What about the Ki [3] of the same compound?
The Ki was 3.8 µM.

What about the IC50 [1] of the same compound?
The IC50 was 2.4 µM.

`COc1cc(-c2oc3cc(OC)c(OC)c(OC)c3c(=O)c2OC)cc(OC)c1OC` was tested. Which IC50 [1] did it give?
The IC50 was 128 µM.

How did the IC50 [1] turn out when `C[C@@H]1O[C@@H](O[C@@H]2Cc3c(O)cc(O)cc3O[C@H]2c2ccc(O)c(O)c2)[C@H](O)[C@H](O)[C@H]1O` was run?
Its IC50 is 35.1 µM.

Which results are given for `Oc1cc(O)c2c(c1)O[C@H](c1ccc(O)c(O)c1)[C@H](O)C2` [(-)-EPICATECHIN]?
Ki [3]: 0.2 µM; IC50 [1]: 1.6 µM

What does the source list for `Oc1cc(O)c2c(c1)O[C@H](c1ccc(O)c(O)c1)[C@@H](O)C2` [CIANIDANOL]?
Ki [3]: 0.6 µM; IC50 [1]: 1.7 µM

How did the Kis [2] turn out when `O=c1c(O[C@@H]2O[C@H](CO)[C@@H](O)[C@H](O)[C@H]2O)c(-c2ccc(O)c(O)c2)oc2cc(O)cc(O)c12` [ISOQUERCETIN] was run?
The Kis was 6.9 µM.

What about the IC50 [1] of the same compound?
Its IC50 is 2 µM.

For `O=c1c(O)c(-c2ccc(O)cc2)oc2cc(O)cc(O)c12` [KAEMPFEROL], which IC50 [1] is on record?
Its IC50 is 55 µM.

Which Ki [3] does the source give for `O=c1c(O)c(-c2cc(O)c(O)c(O)c2)oc2cc(O)cc(O)c12` [MYRICETIN] here?
Its Ki is 1.2 µM.

What about the IC50 [1] of the same compound?
Its IC50 is 2.1 µM.

`O=c1c(O)c(-c2ccc(O)c(O)c2)oc2cc(O)cc(O)c12` [QUERCETIN] was tested. Which IC50 [1] did it give?
Its IC50 is 4 µM.

With `C[C@@H]1O[C@@H](Oc2c(-c3ccc(O)c(O)c3)oc3cc(O)cc(O)c3c2=O)[C@H](O)[C@H](O)[C@H]1O` [QUERCITRIN] as the compound, how does the Kis [2] read?
The Kis was 7.2 µM.

What about the Ki [3] of the same compound?
The Ki was 7.9 µM.

And the IC50 [1]?
Its IC50 is 12.2 µM.

With `COc1cc([C@H]2OC[C@H]3[C@@H]2CO[C@@H]3c2cc(OC)c(O)c(OC)c2)cc(OC)c1O` [SYRINGARESINOL] as the compound, how does the IC50 [1] read?
The IC50 was 13.7 µM.

For `COC1=Cc2c(cc(OC)c3cc(C)c(OC)cc23)C(C)(C)C1=O` [TRIGONOSTEMONE], which IC50 [1] is on record?
The IC50 was 16.6 µM.
